Activity calls are given as the source filed them. No cut-off for these calls is given here.
What was measured:
Format in all cases: functional
[1] = tested on: Staphylococcus aureus; assay: Antibacterial activity against methicillin-resistant Staphylococcus aureus USA100 assessed as inhibition of bacterial growth after 18 hrs in presence of oxacillin by CLSI protocol based broth microdilution assay
[2] = tested on: Staphylococcus aureus; assay: Antibacterial activity against methicillin-resistant Staphylococcus aureus COL assessed as inhibition of bacterial growth after 18 hrs in presence of oxacillin by CLSI protocol based broth microdilution assay
[3] = tested on: Staphylococcus aureus; assay: Antibacterial activity against methicillin-resistant Staphylococcus aureus USA300 assessed as inhibition of bacterial growth after 18 hrs in presence of oxacillin by CLSI protocol based broth microdilution assay
[4] = tested on: Staphylococcus aureus; assay: Antibacterial activity against methicillin-resistant Staphylococcus aureus ATCC 43300 assessed as inhibition of bacterial growth after 18 hrs by CLSI protocol based broth microdilution assay
Procedure, shortened: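 Broth microdilution MIC of carbazole alone vs MRSA ATCC 43300, tested up to 200 μM.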

[5] = tested on: Staphylococcus aureus; assay: Potentiation of oxacillin induced antibacterial activity against methicillin-resistant Staphylococcus aureus USA300 assessed as fold change in oxacillin MIC at 50 uM after 18 hrs by CLSI protocol based broth microdilution assay
[6] = tested on: Staphylococcus aureus; assay: Potentiation of oxacillin induced antibacterial activity against methicillin-resistant Staphylococcus aureus USA 100 assessed as fold change in oxacillin MIC at 50 uM after 18 hrs by CLSI protocol based broth microdilution assay
[7] = tested on: Staphylococcus aureus; assay: Potentiation of oxacillin induced antibacterial activity against methicillin-resistant Staphylococcus aureus ATCC 43300 assessed as fold change in oxacillin MIC at 50 uM after 18 hrs by CLSI protocol based broth microdilution assay
[8] = tested on: Staphylococcus aureus; assay: Potentiation of oxacillin induced antibacterial activity against methicillin-resistant Staphylococcus aureus USA300 assessed as oxacillin MIC at 50 uM after 18 hrs by CLSI protocol based broth microdilution assay
[9] = tested on: Staphylococcus aureus; assay: Potentiation of oxacillin induced antibacterial activity against methicillin-resistant Staphylococcus aureus USA100 assessed as oxacillin MIC at 50 uM after 18 hrs by CLSI protocol based broth microdilution assay
[10] = tested on: Staphylococcus aureus; assay: Potentiation of oxacillin induced antibacterial activity against methicillin-resistant Staphylococcus aureus ATCC 43300 assessed as oxacillin MIC at 50 uM after 18 hrs by CLSI protocol based broth microdilution assay
[11] = tested on: Staphylococcus aureus; assay: Potentiation of oxacillin induced antibacterial activity against methicillin-resistant Staphylococcus aureus COL assessed as oxacillin MIC at 50 uM after 18 hrs by CLSI protocol based broth microdilution assay
[12] = tested on: Staphylococcus aureus; assay: Potentiation of oxacillin induced antibacterial activity against methicillin-resistant Staphylococcus aureus COL assessed as fold change in oxacillin MIC at 50 uM after 18 hrs by CLSI protocol based broth microdilution assay
[13] = tested on: Staphylococcus aureus; assay: Potentiation of oxacillin induced antibacterial activity against methicillin-resistant Staphylococcus aureus ATCC 43300 assessed as oxacillin MIC at 25 uM after 18 hrs by CLSI protocol based broth microdilution assay
[14] = tested on: Staphylococcus aureus; assay: Upregulation of mecA gene expression in methicillin-resistant Staphylococcus aureus COL by RT-PCR method
[15] = tested on: Staphylococcus aureus; assay: Upregulation of mecA gene expression in methicillin-resistant Staphylococcus aureus USA300 by RT-PCR method
[16] = tested on: Staphylococcus aureus; assay: Upregulation of blaZ gene expression in methicillin-resistant Staphylococcus aureus USA100 by RT-PCR method
[17] = tested on: Staphylococcus aureus; assay: Upregulation of mecA gene expression in methicillin-resistant Staphylococcus aureus ATCC 43300 by RT-PCR method
[18] = tested on: Staphylococcus aureus; assay: Antibacterial activity against methicillin-resistant Staphylococcus aureus USA300 harboring stk1 deletion mutant assessed as inhibition of bacterial growth after 18 hrs in presence of oxacillin by CLSI protocol based broth microdilution assay
Procedure, shortened: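 USA300 Δstk1 mutant. Oxacillin MIC (µg mL⁻¹) was read with each carbazole held at a fixed 25 or 50 µM, and compared with oxacillin alone in the same strain. Fold change in MIC was taken as alone over cotreated. The parent USA300 and the stk1-complemented (Δ/+stk1) strains were run alongside.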

[19] = tested on: Staphylococcus aureus; assay: Antibacterial activity against methicillin-resistant Staphylococcus aureus USA300 harboring stk1 deletion mutant co-transfected with a plasmid bearing stk1 assessed as inhibition of bacterial growth after 18 hrs in presence of oxacillin by CLSI protocol based broth microdilution assay
Procedure, shortened: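 USA300 Δstk1 strain carrying induced stk1 (Δ/+stk1). […] Fold change in MIC taken relative to oxacillin alone.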

[20] = tested on: Staphylococcus aureus; assay: Upregulation of mecA gene expression in methicillin-resistant Staphylococcus aureus USA100 by RT-PCR method
[21] = tested on: Staphylococcus aureus; assay: Upregulation of blaZ gene expression in methicillin-resistant Staphylococcus aureus ATCC 43300 by RT-PCR method
[22] = tested on: Staphylococcus aureus; assay: Potentiation of oxacillin induced antibacterial activity against methicillin-resistant Staphylococcus aureus USA100 assessed as fold change in oxacillin MIC at 10 uM after 18 hrs by CLSI protocol based broth microdilution assay
[23] = tested on: Staphylococcus aureus; assay: Potentiation of oxacillin induced antibacterial activity against methicillin-resistant Staphylococcus aureus USA300 assessed as oxacillin MIC at 10 uM after 18 hrs by CLSI protocol based broth microdilution assay
[24] = tested on: Staphylococcus aureus; assay: Potentiation of oxacillin induced antibacterial activity against methicillin-resistant Staphylococcus aureus ATCC 43300 assessed as fold change in oxacillin MIC at 10 uM after 18 hrs by CLSI protocol based broth microdilution assay
[25] = tested on: Staphylococcus aureus; assay: Potentiation of oxacillin induced antibacterial activity against methicillin-resistant Staphylococcus aureus ATCC 43300 assessed as oxacillin MIC at 10 uM after 18 hrs by CLSI protocol based broth microdilution assay
[26] = tested on: Staphylococcus aureus; assay: Potentiation of oxacillin induced antibacterial activity against methicillin-resistant Staphylococcus aureus COL assessed as oxacillin MIC at 10 uM after 18 hrs by CLSI protocol based broth microdilution assay
[27] = tested on: Staphylococcus aureus; assay: Potentiation of oxacillin induced antibacterial activity against methicillin-resistant Staphylococcus aureus USA300 assessed as fold change in oxacillin MIC at 10 uM after 18 hrs by CLSI protocol based broth microdilution assay
[28] = tested on: Staphylococcus aureus; assay: Potentiation of oxacillin induced antibacterial activity against methicillin-resistant Staphylococcus aureus COL assessed as fold change in oxacillin MIC at 10 uM after 18 hrs by CLSI protocol based broth microdilution assay
[29] = tested on: Staphylococcus aureus; assay: Potentiation of oxacillin induced antibacterial activity against methicillin-resistant Staphylococcus aureus USA100 assessed as oxacillin MIC at 10 uM after 18 hrs by CLSI protocol based broth microdilution assay

Row | SMILES | MIC [4] | fold change (FC) [5] | fold change (FC) [6] | fold change (FC) [7] | MIC [8] [µg/mL] | MIC [9] [µg/mL] | MIC [10] [µg/mL] | MIC [11] [µg/mL] | fold change (FC) [12] | also measured
1 | COc1cccc(OC)c1C(=O)N[C@@H]1C(=O)N2[C@@H]1SC(C)(C)[C@@H]2C(=O)O [METHICILLIN] | 4 µg/mL | – | – | – | – | – | – | – | – | MIC [1]: 512 µg/mL; MIC [2]: 1020 µg/mL; MIC [3]: 32 µg/mL
2 | Oc1cccc2[nH]c3ccccc3c12 | > 200 µM | 1 | 1 | 1 | 32 | 256 | 32 | 512 | 1 | –
3 | CO[C@@]1(NC(=O)Cc2cccs2)C(=O)N2C(C(=O)O)=C(COC(N)=O)CS[C@@H]21 [CEFOXITIN] | 64 µg/mL | – | – | – | – | – | – | – | – | MIC [1]: 256 µg/mL; MIC [2]: 256 µg/mL; MIC [3]: 32 µg/mL
4 | CC(C(=O)O)c1ccc2c(c1)[nH]c1ccc(Cl)cc12 (stereo not given) [CARPROFEN] | 100 µM | 1 | 1 | – | 16 | 256 | – | 512 | 1 | MIC [13]: 32 µg/mL
5 | Brc1ccc2[nH]c3ccccc3c2c1 | > 200 µM | 1 | 2 | 1 | 32 | 128 | 32 | 512 | 1 | –
6 | Cc1onc(-c2ccccc2)c1C(=O)N[C@@H]1C(=O)N2[C@@H]1SC(C)(C)[C@@H]2C(=O)O [OXACILLIN] | 32 µg/mL | – | – | – | – | – | – | – | – | Activity [14]: Active; Activity [15]: Active; Activity [16]: Active; Activity [17]: Active; MIC [1]: 256 µg/mL; MIC [2]: 512 µg/mL; MIC [18]: 0.25 µg/mL; MIC [3]: 32 µg/mL; MIC [19]: 4 µg/mL; Activity [20]: Active; Activity [21]: Active
7 | Ic1ccc2[nH]c3ccccc3c2c1 | > 200 µM | 2 | 2 | 2 | 16 | 128 | 16 | 512 | 1 | –
8 | Clc1ccc2c(c1)[nH]c1ccccc12 | > 200 µM | 1 | 2 | 2 | 16 | 128 | 16 | 512 | 2 | –
9 | COc1ccc2[nH]c3ccc(OC)cc3c2c1 | > 200 µM | >1 | 1 | 0.5 | 64 | 256 | 64 | 512 | 1 | –
10 | Brc1ccc2c(c1)[nH]c1cc(Br)ccc12 | > 200 µM | 4 | 4 | 4 | 8 | 64 | 8 | 256 | 2 | –
11 | Brc1ccc2c(c1)[nH]c1ccccc12 | > 200 µM | 1 | 2 | 2 | 32 | 128 | 16 | 512 | 1 | –
12 | Nc1ccc2[nH]c3ccc(N)cc3c2c1 | > 200 µM | 1 | 1 | 1 | 16 | 256 | 32 | 512 | 1 | –
13 | CC1(C)S[C@@H]2[C@H](NC(=O)[C@H](N)c3ccccc3)C(=O)N2[C@H]1C(=O)O [AMPICILLIN] | 32 µg/mL | – | – | – | – | – | – | – | – | MIC [1]: 32 µg/mL; MIC [2]: 32 µg/mL; MIC [3]: 8 µg/mL
14 | CC(C)(O/N=C(\C(=O)N[C@@H]1C(=O)N2C(C(=O)[O-])=C(C[n+]3ccccc3)CS[C@H]12)c1csc(N)n1)C(=O)O [CEFTAZIDIME] | 128 µg/mL | – | – | – | – | – | – | – | – | MIC [1]: 1020 µg/mL; MIC [2]: 1020 µg/mL; MIC [3]: 512 µg/mL
15 | Fc1ccc2[nH]c3ccccc3c2c1 | > 200 µM | 1 | 2 | 2 | 32 | 128 | 16 | 512 | 1 | –
16 | c1ccc2c(c1)[nH]c1ccccc12 [CARBAZOLE] | > 200 µM | 1 | 1 | 1 | 32 | 256 | 32 | 512 | 1 | –
17 | Clc1ccc2[nH]c3ccc(Cl)cc3c2c1 | 50 µM | – | – | – | – | – | – | – | – | fold change (FC) [22]: 1; MIC [23]: 16 µg/mL; fold change (FC) [24]: 1; MIC [25]: 16 µg/mL; MIC [26]: 128 µg/mL; fold change (FC) [27]: 2; fold change (FC) [28]: 4; MIC [29]: 256 µg/mL
